Measured values: the EternaBench riboswitch data

Test system: MS2 coat protein
Experiment: apparent Kd, MS2 coat protein; higher = weaker binding; RNA-MaP array; FMN 200 µM where present
Outline: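 The titrant was SNAP-549-labelled MS2 coat protein, run from 0.7 or 1.5 nM in doubling steps to 3 µM. It was applied to designs transcribed by stalled E. coli RNA polymerase on Illumina sequencing-chip clusters, without ligand first and then with constant ligand, in 100 mM Tris-HCl pH 7.5, 80 mM KCl, 4 mM MgCl2, BSA, DTT, yeast tRNA and Tween-20. The apparent Kd is the median of filtered per-cluster binding-curve fits, with green signal normalised to red-channel RNA signal and control-cluster median Fmax.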

[1] = designed as: ON switch for flavin mononucleotide, no ligand
[2] = ligand present: flavin mononucleotide, designed as: ON switch for flavin mononucleotide
[3] = designed as: OFF switch for flavin mononucleotide, no ligand
[4] = ligand present: flavin mononucleotide, designed as: OFF switch for flavin mononucleotide

Sequence	apparent Kd [1] [nM]	apparent Kd [2] [nM]	apparent Kd [3] [nM]	apparent Kd [4] [nM]
GGACAUUUACAGAAGGGCAAGUUUUAUAGUGAAUAUUUAGUUCUGACUUGCAGGAUAUGUUGAACAUGAGGAUCACCCAUGUCC	16.4	10.5		
GGACAUUUACAGAAGGGCAAUUUAUUUAUUGAUUAUUUAGUUCUGUUUUGCAGGAUAUGUUUUACAUGAGGAUCACCCAUGUCC	66.8	36.2		
GGACGACUCAUUAACAUGAGGAUCACCCAUGUCAAAAGACAUGAGGAUAUGGAUCCUAAUUGGAUCCAGAAGGCAUGGUCGUCC	944	51.8		
GGACGCGUAGGAUAUGCAAUCGAAGUCGAGUUUUCUGGUGGACAUGAGGAUCACCCAUGUAGAAGGAUGUAGCA			44.2	33.4
GGACGUCCCAUUAACAUGAGGAUCACCCAUGUCAAAAGACAUGAGGAUAUGCAUCCUAAUUGGAUGCAGAAGGCAUGGACGUCC	1180	87.3		
GGACGUUACAUCUACAUGAGGAUCACCCAUGUCUCUUGAGAUGAGGAUAUGUAUACGAAUCGUUUAUAGAAGGCAUGUACGUCC	39.8	46.4		
GGAGACCUCACAGGAUAUGCUGGACUUUGUCCAGCAGAAGGGUGAACAUGAGGAUCACCCAUGUGGUCUUCCAAAAUAUUUAAU	693	280		
GGAGACCUCACAGGAUAUGCUGGACUUUGUCCAGCAGAAGGGUGAAUACAUGAGGAUCACCCAUGUGGUCUCCAAAUAUUUAAU	1170	75.3		
GGAGAGUUCACAGGAUAUCAUGGGUAGUUAUUUUGAGAAGGGUGAACAAGGAACAUGAGGAUCACCCAUGUAUCCUGGGAGGGC	24.4	36.8		
GGAGCAACAUGAGGAUCACCCAUGUAGGAUAUCGCUAUUGUAAUCAUGAAACAUGAUUACAAUAGCGAGAAGGACAUAUGCUAA			10.6	12.5
GGAGCUCACAUGAACAUGAGGAUCACCCAUGUAAAUUCUCAUGAGGAUAUGGAUCCUAAUUGGAUCCAGAAGGCAUGGAGCUCC	1350	316		
GGAGGAGGAGUGAGGAUAUGGUGGUGGAAACACCACCAGAAGGCACAUGAGGAUCACCCAUGUGAAGAAGAGAA			18.9	24.9
GGAUAGGACAGAGGAUAUACAGAUAGGAUCUACUAUCAAACAGUCCUGACAUGAGGAUCACCCAUGUAGAAGGCUGUCCUAUCG			21.9	107
GGAUAGGACAGAGGAUAUACGUGCUAGAAAUACUAGCAAAAUUUCCUCACAUGAGGAUCACCCAUGUAGAAGGCUGUCCUAUCG			14.5	542
GGAUAGGACAGAGGAUAUACGUGCUAGAGAUACUAGCAAAAUUUCCUCACAUGAGGAUCACCCAUGUAGAAGGCUAUCCUAUCG			6.34	31.9
GGAUAGGACAGAGGAUAUACGUGCUAGAGAUACUAGCAAAAUUUCCUCACAUGAGGAUCACCCAUGUAGAAGGCUGUCCUAUUG			15.6	460
GGAUAGGACAGAGGAUAUACGUGCUAGAGAUACUAGCAAAAUUUCCUCACAUGAGGAUCACCCAUGUAGAAGGCUGUCCUGUCG			17.1	354
GGAUAGGACAGAGGAUAUACGUGCUAGAGAUACUAGCAAUAUUUCCUCACAUGAGGAUCACCCAUGUAGAAGGCUGUCCUAUCG			6.26	73.7
GGAUAGGACAGAGGAUAUACGUGCUAGAGAUACUAGCCAAAUUUCCUCACAUGAGGAUCACCCAUGUAGAAGGCUGUCCUAUCG			6.86	84.5
GGAUAGGACAGAGGAUAUACGUGCUAGAGAUGCUAGCAAAAUUUCCUCACAUGAGGAUCACCCAUGUAGAAGGCUGUCCUAUCG			15.8	393
GGAUAGGACAGAGGAUAUCCGUGCUAGAGAUACUAGCAAAAUUUCCUCACAUGAGGAUCACCCAUGUAGAAGGCUGUCCUAUCG			5.98	11.7

Sequence	apparent Kd [1] [nM]	apparent Kd [2] [nM]	apparent Kd [3] [nM]	apparent Kd [4] [nM]
GGAUAGUGUCGUUAUCCGUAGCGAACAUGAGGAUCACCCAUGUAGGAUAUGUUAUUAAACUAAUAACAGAAGGGCGUUAGUCUC			37.1	42.8
GGAUCAAUAGUCCACAUGAGGAUCACCCAUGUAGUAUUUUACAAGGAUAUGGUGGGACUUCGUGGCCAGAAGGUGUAAAGGAUC	194	99.7		
GGAUCACGAGGAUAUCGAUUUUAGUACAUGAGGAUCACCCAUGUUGUCCAGGUCUCGAUUCGAGAAGGCGUGAUUC			36.6	59.2
GGAUCCAACACAGGAUAUGCUGGACUUUGUCCAGCAGAAGGGUGAAGAACAUGAGGAUCACCCAUGUGGAUCCAUAUAUGUAAU	273	16.6		
GGAUCCAACACAGGAUAUGCUGGACUUUGUCCAGCAGAAGGGUGAAGGACAUGAGGAUCACCCAUGUGGAUCCAUAUAUUUAAU	324	27.8		
GGAUCCUUCACAGGAUAUGCUGGACUUUGUCCAGCAGAAGGGUGAACAUGAGGAUCACCCAUGUAUUGGAUCCAUAUAUUUAAU	897	56.1		
GGAUCGGACAGAGGAUAUACGUGCUAGAGAUACUAGCAAAAUUUCCUCACAUGAGGAUCACCCAUGUAGAAGGCUGUCCUAUCG			15.9	327
GGAUCUUGGGUCAGGAUAUGCUGACAGCCAUGUCAGCAGAAGGGACAUGAGGAUCACCCAUGUGCUCGGUUUUG			10.3	18.1
GGAUGACAAAGUCAUCCAAAUCGAACAUGAGGAUCACCCAUGUAGGAUAUCCUACUCAAAGAGUAGGAGAAGGACAUGUGCUUU			53.1	178
GGAUGACAAAGUCAUCCAAUUCGAACAUGAGGAUCACCCAUGUAGGAUAUGCUUCUCAAAGAGAAGCAGAAGGACAUGUGCCUU			29.5	215
GGAUGACAAAGUCAUCCUAUUCGAACAUGAGGAUCACCCAUGUAGGAUAUGCUUCUCAAAGAGAAGCAGAAGGACAUGUGCUUU			36.8	160
GGAUGAUAAAUAGGAUAUUAAUUGUAAUUAGGUUAAGAAGGAUUAAUGAUUUAAACGACCAGUUACAUGAGGAUCACCCAUGUU	177	161		
GGAUGUCAAAGACAUCCAUAACGAACAUGAGGAUCACCCAUGUAGGAUAUGCUACUCAAAGAGUAGCAGAAGGACAUGUGCCUU			33.6	269
GGAUUACAUGAGGAUCACCCAUGUGAGGAUAUCGAUGUCCUCAGUGGAGUGCGGGACUCGAGAAGGCACUUGGA			172	169
GGCAGACAUGAGGAUCACCCAUGUGAGGAUAUCGUCAUAGAUGCAAAAGCAUCUAUGACGAGAAGGUACAUGCC			23.2	19.2
GGCAGAGACGUUAACAUGAGGAUCACCCAUGUCGAAGGAGAUGAGGAUAUCGUAUACGAUGUAUAUGAGAAGGCAUGGUCUGCC	18.8	7.6		
GGCAGAUGAGGAUAUACGUGCAAUCAGUGAUCCAGCCAUUAACAUGAGGAUCACCCAUGUAGAAGGCGUUUUCU			115	195
GGCGAACAGGCUAACAUGAGGAUCACCCAUGUGGACUCAUGGUAGGAUAUGCUGUACUUUGUACAGCAGAAGGGCCGGUGAGCC	54.4	315		
GGCGGCGCGGGCCACCGCAGGACCAGAAGGACAUGAGGAUCACCCAUGUGGCAGAACAGGGCGGUGUAGGAUAUGGCAGGCUCG			28.8	64.3
GGCGGUUUACAAGGAUAUUAGAAACAGACCAAAUAAGAAGGUGUUAUCUGGCAAUGCGAAAGCAGACAUGAGGAUCACCCAUGU	58.3	57.1		
